Measured values from ChEMBL document CHEMBL4699432, “Rational design, synthesis and testing of novel tricyclic topoisomerase inhibitors for the treatment of bacterial infections part 1” (RSC Med Chem, 2020).
pIC50: −log10 of the molar value. ≈ marks a conversion by molar mass, not a printed value.

Assays:
Staphylococcus aureus [1] = assay: Antibacterial activity against Staphylococcus aureus ATCC 29213 assessed as reduction in bacterial growth by CLSI method based broth microdilution assay; assay type: functional
[2] = Lipophilicity, logD of the compound at pH 7.4; assay type: physicochemical; conditions: buffer
[3] = Thermodynamic solubility of compound at physiological pH; assay type: physicochemical; conditions: read-out: Therm_solubility
Streptococcus pneumoniae = assay: Antibacterial activity against Streptococcus pneumoniae ATCC 49619 assessed as reduction in bacterial growth by CLSI method based broth microdilution assay; assay type: functional
Procedure, shortened: (§1)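 MIC by broth microdilution following CLSI guidelines for culturing and susceptibility testing; each determination run in triplicate. Agar dilution was used instead only ahead of frequency-of-resistance work.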

[4] = Cytotoxicity against human HepG2 cells; assay type: cell-based
Staphylococcus aureus [5] = assay: Antibacterial activity against methicillin-resistant Staphylococcus aureus NRS74 assessed as reduction in bacterial growth by CLSI method based broth microdilution assay; assay type: functional
Staphylococcus aureus [6] = assay: Antibacterial activity against methicillin-resistant Staphylococcus aureus VRS8 assessed as reduction in bacterial growth by CLSI method based broth microdilution assay; assay type: functional
[7] = biological target: Voltage-gated inwardly rectifying potassium channel KCNH2 (Homo sapiens, UniProt Q12809)
Sequence of Voltage-gated inwardly rectifying potassium channel KCNH2 (Q12809 whole entry): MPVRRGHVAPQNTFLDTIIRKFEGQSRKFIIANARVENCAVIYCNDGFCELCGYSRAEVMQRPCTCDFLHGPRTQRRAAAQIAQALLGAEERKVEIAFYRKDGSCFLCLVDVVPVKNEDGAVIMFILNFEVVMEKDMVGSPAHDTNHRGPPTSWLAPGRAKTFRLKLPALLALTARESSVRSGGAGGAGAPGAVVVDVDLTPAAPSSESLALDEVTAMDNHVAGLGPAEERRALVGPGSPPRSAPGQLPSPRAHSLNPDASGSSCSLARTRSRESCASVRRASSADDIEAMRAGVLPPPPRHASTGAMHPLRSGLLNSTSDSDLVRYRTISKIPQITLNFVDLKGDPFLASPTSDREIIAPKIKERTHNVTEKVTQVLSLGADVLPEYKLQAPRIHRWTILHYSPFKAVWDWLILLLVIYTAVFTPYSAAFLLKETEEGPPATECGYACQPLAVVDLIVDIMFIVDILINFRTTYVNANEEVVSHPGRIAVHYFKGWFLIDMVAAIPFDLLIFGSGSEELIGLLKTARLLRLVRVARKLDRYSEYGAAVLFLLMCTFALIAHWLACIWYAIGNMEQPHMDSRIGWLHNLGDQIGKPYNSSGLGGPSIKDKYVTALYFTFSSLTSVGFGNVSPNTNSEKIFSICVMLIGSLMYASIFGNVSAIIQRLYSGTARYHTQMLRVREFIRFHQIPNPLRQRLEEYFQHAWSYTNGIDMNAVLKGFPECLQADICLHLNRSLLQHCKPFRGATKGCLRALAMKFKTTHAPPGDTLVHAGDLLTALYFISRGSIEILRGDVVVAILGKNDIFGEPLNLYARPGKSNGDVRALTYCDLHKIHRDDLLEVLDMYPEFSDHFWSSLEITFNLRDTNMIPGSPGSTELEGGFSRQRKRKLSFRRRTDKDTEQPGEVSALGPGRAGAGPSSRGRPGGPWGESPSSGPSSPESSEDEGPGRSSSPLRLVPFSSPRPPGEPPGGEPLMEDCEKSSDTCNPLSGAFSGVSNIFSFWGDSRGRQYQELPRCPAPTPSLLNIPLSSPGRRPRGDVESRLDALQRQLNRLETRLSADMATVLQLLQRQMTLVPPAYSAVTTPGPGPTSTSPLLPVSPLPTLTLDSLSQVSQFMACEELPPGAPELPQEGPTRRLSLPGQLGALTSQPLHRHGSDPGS

Cytochrome P450 1A2 = biological target: T1, Cytochrome P450 1A2 (Homo sapiens, UniProt P05177); assay: Inhibition of CYP1A2 (unknown origin)
T1 sequence (P05177 whole entry): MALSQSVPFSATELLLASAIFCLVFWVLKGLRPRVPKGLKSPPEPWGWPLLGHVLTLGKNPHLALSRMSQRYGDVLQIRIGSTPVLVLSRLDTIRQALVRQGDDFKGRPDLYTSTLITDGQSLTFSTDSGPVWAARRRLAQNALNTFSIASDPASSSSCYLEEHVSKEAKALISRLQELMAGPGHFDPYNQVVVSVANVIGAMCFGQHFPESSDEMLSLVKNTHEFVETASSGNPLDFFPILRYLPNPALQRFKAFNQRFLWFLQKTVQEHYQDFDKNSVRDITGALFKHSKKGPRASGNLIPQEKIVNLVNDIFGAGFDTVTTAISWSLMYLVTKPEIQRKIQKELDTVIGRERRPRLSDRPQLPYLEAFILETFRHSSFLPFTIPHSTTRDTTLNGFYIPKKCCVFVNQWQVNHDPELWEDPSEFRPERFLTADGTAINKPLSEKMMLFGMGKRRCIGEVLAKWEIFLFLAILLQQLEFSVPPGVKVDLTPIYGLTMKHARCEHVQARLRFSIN

Cytochrome P450 2C9 = Cytochrome P450 2C9 (Homo sapiens, UniProt P11712); assay: Inhibition of CYP2C9 (unknown origin)
Sequence of Cytochrome P450 2C9 (P11712 whole entry): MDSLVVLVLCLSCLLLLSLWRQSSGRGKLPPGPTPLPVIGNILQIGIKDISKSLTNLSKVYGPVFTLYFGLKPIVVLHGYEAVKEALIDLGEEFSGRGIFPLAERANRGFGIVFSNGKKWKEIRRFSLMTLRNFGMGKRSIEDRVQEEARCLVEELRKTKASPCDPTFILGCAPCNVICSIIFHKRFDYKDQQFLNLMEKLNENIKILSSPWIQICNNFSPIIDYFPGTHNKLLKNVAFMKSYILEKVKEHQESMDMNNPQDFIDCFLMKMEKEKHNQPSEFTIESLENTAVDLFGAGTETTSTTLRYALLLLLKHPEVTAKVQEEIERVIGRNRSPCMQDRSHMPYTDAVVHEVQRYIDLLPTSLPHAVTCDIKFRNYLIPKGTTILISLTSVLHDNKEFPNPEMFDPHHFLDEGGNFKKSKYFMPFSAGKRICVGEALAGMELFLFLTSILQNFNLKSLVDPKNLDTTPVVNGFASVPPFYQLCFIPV

Cytochrome P450 2C19 = Cytochrome P450 2C19 (Homo sapiens, UniProt P33261); assay: Inhibition of CYP2C19 (unknown origin)
Sequence of Cytochrome P450 2C19 (P33261 whole entry): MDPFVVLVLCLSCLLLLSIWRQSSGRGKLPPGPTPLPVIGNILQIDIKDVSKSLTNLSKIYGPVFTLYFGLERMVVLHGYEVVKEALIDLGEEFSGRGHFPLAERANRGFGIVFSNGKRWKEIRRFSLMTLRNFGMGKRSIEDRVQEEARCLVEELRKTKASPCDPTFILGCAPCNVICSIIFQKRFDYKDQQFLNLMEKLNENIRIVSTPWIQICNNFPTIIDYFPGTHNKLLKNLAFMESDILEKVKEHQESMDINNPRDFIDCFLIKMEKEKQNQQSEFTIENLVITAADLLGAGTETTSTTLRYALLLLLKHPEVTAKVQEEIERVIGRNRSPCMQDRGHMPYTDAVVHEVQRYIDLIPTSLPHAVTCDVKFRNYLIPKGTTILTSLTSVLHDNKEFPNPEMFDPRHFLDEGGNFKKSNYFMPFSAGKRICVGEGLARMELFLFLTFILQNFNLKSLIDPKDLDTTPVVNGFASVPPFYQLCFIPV

Cytochrome P450 3A4 = Cytochrome P450 3A4 (Homo sapiens, UniProt P08684); assay: Inhibition of CYP3A4 (unknown origin)
Sequence of Cytochrome P450 3A4 (P08684 whole entry): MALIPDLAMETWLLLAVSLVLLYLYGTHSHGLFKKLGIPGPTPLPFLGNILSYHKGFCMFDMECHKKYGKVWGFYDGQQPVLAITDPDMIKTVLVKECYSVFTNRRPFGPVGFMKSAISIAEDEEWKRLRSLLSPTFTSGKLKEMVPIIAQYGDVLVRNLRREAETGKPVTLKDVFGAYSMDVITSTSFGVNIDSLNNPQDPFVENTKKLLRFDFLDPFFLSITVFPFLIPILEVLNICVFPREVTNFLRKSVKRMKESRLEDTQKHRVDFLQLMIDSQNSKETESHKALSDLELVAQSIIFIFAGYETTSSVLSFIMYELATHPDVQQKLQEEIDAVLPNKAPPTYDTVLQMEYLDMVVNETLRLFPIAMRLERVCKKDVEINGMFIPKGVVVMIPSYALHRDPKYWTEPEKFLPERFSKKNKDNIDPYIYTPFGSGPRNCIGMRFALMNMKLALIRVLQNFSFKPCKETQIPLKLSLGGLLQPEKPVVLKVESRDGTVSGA

Cytochrome P450 2D6 = Cytochrome P450 2D6 (Homo sapiens, UniProt P10635); assay: Inhibition of CYP2D6 (unknown origin)
Sequence of Cytochrome P450 2D6 (P10635 whole entry): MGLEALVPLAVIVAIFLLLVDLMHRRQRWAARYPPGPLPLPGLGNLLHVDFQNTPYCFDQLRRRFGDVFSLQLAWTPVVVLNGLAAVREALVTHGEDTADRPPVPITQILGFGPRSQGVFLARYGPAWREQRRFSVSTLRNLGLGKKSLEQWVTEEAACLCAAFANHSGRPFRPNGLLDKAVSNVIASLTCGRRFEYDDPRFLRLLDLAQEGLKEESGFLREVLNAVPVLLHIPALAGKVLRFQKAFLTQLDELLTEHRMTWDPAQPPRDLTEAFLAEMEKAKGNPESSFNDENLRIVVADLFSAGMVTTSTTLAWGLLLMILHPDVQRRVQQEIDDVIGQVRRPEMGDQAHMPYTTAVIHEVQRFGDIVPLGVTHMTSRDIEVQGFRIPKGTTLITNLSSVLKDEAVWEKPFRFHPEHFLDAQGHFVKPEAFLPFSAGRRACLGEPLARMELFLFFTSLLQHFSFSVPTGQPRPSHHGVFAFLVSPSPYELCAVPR

Staphylococcus aureus [8] = assay: Antibacterial activity against fluoroquinolone and multidrug-resistant Staphylococcus aureus assessed as reduction in bacterial growth by CLSI method based broth microdilution assay; assay type: functional
Procedure, shortened: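 Run to CLSI guidelines by broth microdilution, in triplicate. Growth was read to give the MIC.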

Neisseria gonorrhoeae = assay: Antibacterial activity against Neisseria gonorrhoeae assessed as reduction in bacterial growth by CLSI method based broth microdilution assay; assay type: functional; procedure, shortened: as §1
hERG (KCNH2) = hERG (KCNH2) (Homo sapiens, UniProt Q12809); assay: Inhibition of human ERG at 100 uM relative to control
Sequence of hERG (KCNH2) (Q12809 whole entry): as the sequence (Q12809 whole entry) above

Row | MIC (Staphylococcus aureus [1]) | logD [2] | solubility thermodynamic [3] | MIC (Streptococcus pneumoniae) | Structure (SMILES) | CC50 [4] | further results
1 | 2 µg/mL (≈ 5.66 µM) |  |  |  | Nc1cc(F)c(-c2ccc3c4ocnc4c(=O)n(C4CC4)c3c2)cc1F |  | 
2 | 0.25 µg/mL (≈ 0.645 µM) |  |  |  | Nc1cc(F)c(-c2ccc3c4ocnc4c(=O)n(C4CC4)c3c2Cl)cc1F |  | 
3 | 0.25 µg/mL (≈ 0.673 µM) |  |  |  | Nc1cc(F)c(-c2cc3c(cc2F)c2ocnc2c(=O)n3C2CC2)cc1F |  | 
4 | 0.25 µg/mL (≈ 0.698 µM) | 3.03 | < 9 µg/mL | 4 µg/mL (≈ 11.2 µM) | Cc1c(-c2ccc3nonc3c2)ccc2c3ocnc3c(=O)n(C3CC3)c12 | > 32 µg/mL | 
5 | 128 µg/mL (≈ 344 µM) |  |  |  | Nc1cc(F)c(-c2nc3c(cc2F)c2ocnc2c(=O)n3C2CC2)cc1F |  | 
6 | 0.03 µg/mL (≈ 0.0787 µM) |  |  |  | Cc1nc2c(=O)n(C3CC3)c3c(C)c(-c4cc(F)c(N)cc4F)ccc3c2o1 |  | 
7 | 0.5 µg/mL (≈ 1.39 µM) |  |  | 2 µg/mL (≈ 5.56 µM) | Cc1c(-c2ccc(C(C)N)cc2)ccc2c3ocnc3c(=O)n(C3CC3)c12 (configuration not stated) | > 32 µg/mL | 
8 | 0.5 µg/mL (≈ 1.51 µM) | 2.59 |  | 4 µg/mL (≈ 12.1 µM) | Cc1c(-c2ccc(N)cc2)ccc2c3ocnc3c(=O)n(C3CC3)c12 |  | 
9 | 0.004 µg/mL (≈ 0.0112 µM) | 3.29 | 1.1 µg/mL | 0.5 µg/mL (≈ 1.4 µM) | Cc1c(-c2ccc3[nH]ncc3c2)ccc2c3ocnc3c(=O)n(C3CC3)c12 | > 16 µg/mL | 
10 | 0.25 µg/mL (≈ 0.701 µM) | 3.03 | < 9 µg/mL | 0.25 µg/mL (≈ 0.701 µM) | Cc1c(-c2ccc3[nH]cnc3c2)ccc2c3ocnc3c(=O)n(C3CC3)c12 | > 16 µg/mL | 
11 | 1 µg/mL (≈ 3 µM) | 1.32 | 15 µg/mL | 4 µg/mL (≈ 12 µM) | Cc1c(-c2cnc(N)nc2)ccc2c3ocnc3c(=O)n(C3CC3)c12 | > 32 µg/mL | 
12 | 64 µg/mL (≈ 192 µM) | 1.46 | 6.8 µg/mL | > 128 µg/mL | Cc1c(-c2cnc(N)cn2)ccc2c3ocnc3c(=O)n(C3CC3)c12 |  | 
13 | 2 µg/mL (≈ 5.63 µM) |  |  |  | CCn1c(=O)c2ncoc2c2ccc(-c3cc(F)c(N)cc3F)c(C)c21 |  | 
14 | 0.12 µg/mL (≈ 0.336 µM) | 0.75 | 209 µg/mL | 0.5 µg/mL (≈ 1.4 µM) | Cc1c(-c2ccc3c(c2)CNC3)ccc2c3ocnc3c(=O)n(C3CC3)c12 | > 64 µg/mL | 
15 | 0.25 µg/mL (≈ 0.673 µM) | 2.52 | 16 µg/mL | 0.25 µg/mL (≈ 0.673 µM) | Cc1c(-c2ccc3[nH]c(N)nc3c2)ccc2c3ocnc3c(=O)n(C3CC3)c12 | > 32 µg/mL | 
16 | > 64 µg/mL |  |  | > 64 µg/mL | Cc1c(-c2ccc(N)nn2)ccc2c3ocnc3c(=O)n(C3CC3)c12 |  | 
17 | 1 µg/mL (≈ 2.68 µM) |  |  |  | CCn1c(=O)c2ncoc2c2cc(F)c(-c3cc(F)c(N)cc3F)c(C)c21 |  | 
18 | 0.5 µg/mL (≈ 1.35 µM) |  |  |  | C[C@H]1COc2c(-c3cc(F)c(N)cc3F)ccc3c4ocnc4c(=O)n1c23 |  | 
19 | 1 µg/mL (≈ 3.16 µM) |  |  | 4 µg/mL (≈ 12.6 µM) | Cc1c(-c2ccccc2)ccc2c3ocnc3c(=O)n(C3CC3)c12 |  | 
20 | 0.06 µg/mL (≈ 0.157 µM) | 3.14 | 1.9 µg/mL | 0.25 µg/mL (≈ 0.654 µM) | Cc1c(-c2cc(F)c(CO)cc2F)ccc2c3ocnc3c(=O)n(C3CC3)c12 | > 32 µg/mL | 
21 | 0.12 µg/mL (≈ 0.343 µM) | 3.05 | 1.1 µg/mL | 1 µg/mL (≈ 2.86 µM) | Cc1c(-c2ccc(N)cc2F)ccc2c3ocnc3c(=O)n(C3CC3)c12 | 16 µg/mL (≈ 45.8 µM) | 
22 | 0.12 µg/mL (≈ 0.343 µM) |  |  | 2 µg/mL (≈ 5.72 µM) | Cc1c(-c2ccc(N)c(F)c2)ccc2c3ocnc3c(=O)n(C3CC3)c12 | > 128 µg/mL | 
23 | 0.06 µg/mL (≈ 0.168 µM) | 2.94 |  | 0.25 µg/mL (≈ 0.701 µM) | Cc1c(-c2ccc(N)c(C#N)c2)ccc2c3ocnc3c(=O)n(C3CC3)c12 | > 4 µg/mL | 
24 | 64 µg/mL (≈ 161 µM) |  |  | > 128 µg/mL | Cc1c(-c2cc(F)c(C(=O)O)cc2F)ccc2c3ocnc3c(=O)n(C3CC3)c12 |  | 

Row | Structure (SMILES) | MIC (Staphylococcus aureus [1]) | logD [2] | solubility thermodynamic [3] | MIC (Streptococcus pneumoniae) | CC50 [4] | further results
25 | Cc1c(-c2cnc3[nH]ncc3c2)ccc2c3oc(CN)nc3c(=O)n(C3CC3)c12 | 0.25 µg/mL (≈ 0.647 µM) |  | 618 µg/mL |  | > 128 µg/mL | MIC (Staphylococcus aureus [5]): 2 µg/mL (≈ 5.18 µM); MIC (Staphylococcus aureus [6]): 2 µg/mL (≈ 5.18 µM); pIC50 [7]: 4.35
26 | Cc1c(-c2cc(F)c(N)cc2F)ccc2c3oc(CN)nc3c(=O)n(C3CC3)c12 | 0.06 µg/mL (≈ 0.151 µM) |  | 36 µg/mL |  | > 64 µg/mL | MIC (Staphylococcus aureus [5]): 0.06 µg/mL (≈ 0.151 µM); MIC (Staphylococcus aureus [6]): 4 µg/mL (≈ 10.1 µM); pIC50 (Cytochrome P450 1A2): 5.12; pIC50 (Cytochrome P450 2C9): 6.52; pIC50 (Cytochrome P450 2C19): 6.30; pIC50 (Cytochrome P450 3A4): 4.89; pIC50 (Cytochrome P450 2D6): 4.95
27 | Cc1c(-c2ccc3[nH]ncc3c2)ccc2c3oc(CN)nc3c(=O)n(C3CC3)c12 | 0.06 µg/mL (≈ 0.156 µM) |  | 10 µg/mL |  | 32 µg/mL (≈ 83 µM) | MIC (Staphylococcus aureus [5]): 0.5 µg/mL (≈ 1.3 µM); MIC (Staphylococcus aureus [6]): 2 µg/mL (≈ 5.19 µM); pIC50 (Cytochrome P450 1A2): 4.91; pIC50 (Cytochrome P450 2C9): 6.70; pIC50 (Cytochrome P450 2C19): 6.10; pIC50 (Cytochrome P450 3A4): 5.89; pIC50 (Cytochrome P450 2D6): 4.90
28 | Cc1c(-c2cc(F)c(N)cc2F)ccc2c3ocnc3c(=O)n(C3CC3)c12 | 0.03 µg/mL (≈ 0.0817 µM) | 2.96 | 3 µM | 1 µg/mL (≈ 2.72 µM) | > 128 µg/mL | MIC90 (Staphylococcus aureus [8]): 0.25 µg/mL (≈ 0.681 µM); MIC (Neisseria gonorrhoeae): 0.06 µg/mL (≈ 0.163 µM); MIC (Staphylococcus aureus [5]): 0.06 µg/mL (≈ 0.163 µM); MIC (Staphylococcus aureus [6]): 0.5 µg/mL (≈ 1.36 µM); pIC50 (Cytochrome P450 1A2): < 4.52; pIC50 (Cytochrome P450 2C9): < 4.52; pIC50 (Cytochrome P450 2C19): < 4.52; pIC50 (Cytochrome P450 3A4): < 4.52; pIC50 (Cytochrome P450 2D6): < 4.52; inhibition at 100 µM (hERG (KCNH2)): 3%
